Laboratory results: ChEMBL document CHEMBL1255395, “Laninamivir prodrug CS-8958, a long-acting neuraminidase inhibitor, shows superior anti-influenza virus activity after a single administration” (Antimicrob Agents Chemother, 2010)
Active and inactive are the calls of the source. No cut-off for these calls is given here.

Legend:
Format in all cases: functional, organism-based
[1] = tested on: Influenza A virus; assay: Antimicrobial activity against H274Y mutant oseltamivir-resistant influenza A virus (A/Yokohama/67/2006 (H1N1)) clone 11 infected in BALB/c mouse assessed as reduction in viral titer in lung at 0.080 mg/kg, itn administered 13 hrs post infection measured after 37 hrs post infection; parameters: dose 0.08 mg/kg
Summary of the method: (§1)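 Female BALB/c mice (5–6 weeks) infected intranasally with clone 11, then given a single intranasal dose in saline at 13 hpi. Lungs from 3 mice per time point were homogenized in PBS with 0.4% BSA and centrifuged at 2,200 × g. Supernatants were titrated by MDCK plaque assay (agar overlay with 1 μg/ml trypsin, 2 days, crystal violet). Reported as log10 PFU/lungs, mean ± SD; detection limit 2.4.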

[2] = tested on: Influenza A virus; assay: Antimicrobial activity against H274Y mutant oseltamivir-resistant influenza A virus (A/Yokohama/67/2006 (H1N1)) clone 11 infected in BALB/c mouse assessed as reduction in viral titer in lung at 0.080 mg/kg, itn administered 13 hrs post infection measured after 61 hrs post infection; parameters: dose 0.08 mg/kg; summary of the method: as §1
[3] = tested on: Influenza A virus; assay: Antimicrobial activity against H274Y mutant oseltamivir-resistant influenza A virus (A/Yokohama/67/2006 (H1N1)) clone 11 infected in BALB/c mouse assessed as reduction in viral titer in lung at 0.080 mg/kg, itn administered 13 hrs post infection measured after 85 hrs post infection; parameters: dose 0.08 mg/kg; summary of the method: as §1
[4] = tested on: Influenza A virus; assay: Antimicrobial activity against H274Y mutant oseltamivir-resistant influenza A virus (A/Yokohama/67/2006 (H1N1)) clone 11 infected in BALB/c mouse assessed as reduction in viral titer in lung at 1.0 mg/kg, po administered 13 hrs post infection, qd measured after 37 hrs post infection; parameters: dose 1 mg/kg
[5] = tested on: Influenza A virus; assay: Antimicrobial activity against H274Y mutant oseltamivir-resistant influenza A virus (A/Yokohama/67/2006 (H1N1)) clone 11 infected in BALB/c mouse assessed as reduction in viral titer in lung at 1.0 mg/kg, po administered 13 hrs post infection, qd measured after 61 hrs post infection; parameters: dose 1 mg/kg
[6] = tested on: Influenza A virus; assay: Antimicrobial activity against H274Y mutant oseltamivir-resistant influenza A virus (A/Yokohama/67/2006 (H1N1)) clone 11 infected in BALB/c mouse assessed as reduction in viral titer in lung at 1.0 mg/kg, po administered 13 hrs post infection, qd measured after 85 hrs post infection; parameters: dose 1 mg/kg
[7] = tested on: Influenza A virus; assay: Antimicrobial activity against H274Y mutant oseltamivir-resistant influenza A virus (A/Yokohama/67/2006 (H1N1)) clone 11 infected in BALB/c mouse assessed as reduction in viral titer in lung at 10 mg/kg, po administered 13 hrs post infection, qd measured after 37 hrs post infection; parameters: dose 10 mg/kg
[8] = tested on: Influenza A virus; assay: Antimicrobial activity against H274Y mutant oseltamivir-resistant influenza A virus (A/Yokohama/67/2006 (H1N1)) clone 11 infected in BALB/c mouse assessed as reduction in viral titer in lung at 10 mg/kg, po administered 13 hrs post infection, qd measured after 61 hrs post infection; parameters: dose 10 mg/kg
[9] = tested on: Influenza A virus; assay: Antimicrobial activity against H274Y mutant oseltamivir-resistant influenza A virus (A/Yokohama/67/2006 (H1N1)) clone 11 infected in BALB/c mouse assessed as reduction in viral titer in lung at 10 mg/kg, po administered 13 hrs post infection, qd measured after 85 hrs post infection; parameters: dose 10 mg/kg

SMILES	Activity [1]	Activity [2]	Activity [3]	Activity [4]	Activity [5]	Activity [6]	Activity [7]	Activity [8]	Activity [9]
CCCCCCCC(=O)OC[C@@H](O)[C@@H](OC)[C@@H]1OC(C(=O)O)=C[C@H](NC(=N)N)[C@H]1NC(C)=O [LANINAMIVIR OCTANOATE]	Active	Active	Active						
CCOC(=O)C1=C[C@@H](OC(CC)CC)[C@H](NC(C)=O)[C@@H](N)C1.O=P(O)(O)O [OSELTAMIVIR PHOSPHATE]				inactive	inactive	inactive	inactive	inactive	inactive
